Sampled rows, rich in hits. Any-hit rate of the full collection: about 1.9%.
Rin1 Abl inh = inhibitors of human Rin1-Abl protein interaction | TR-FRET Rin1/Abl binding, biochemical | P00519+Q13671 | 360,000 tested, 0.4% active | AID 588664 | inhibition, % at 7.35 µM; in the data active = inhibition above about 5%, passing the limit was not always enough
SR-BI DiI inh = inhibitors of mouse SR-BI mediated HDL lipid uptake; inhibition, % at 12.5 µM; 320,000 tested, 0.96% active; Q61009; ldlA[mSR-BI] CHO cells, DiI-HDL uptake fluorescence, 3 h;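 active = mean replicate inhibition of at least 70% and a set share of replicates each scoring 70 or more; inconclusive = meets just one of the two criteria; inactive = fails both criteria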;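 also: 0% = median of neutral control wells and 100% = median of positive control wells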
SR-BI uptake up = activators of SR-BI mediated HDL lipid uptake; AID 504775; 320,000 tested, 0.096% active; activation, % at 12.5 µM; CHO ldlA[mSR-BI] cells, DiI-HDL uptake fluorescence, 3 h; 100 = double the neutral-control signal;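 active = mean replicate activation of at least 60% and every replicate at or above 60%; inconclusive = mean or all-replicate condition met, but not both; inactive = mean below 60% and not all replicates reaching 60%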;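 also: 0% = median plate neutral-control signal and 100% = twice that signal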
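Material – SR-BI-overexpressing, LDLR-lacking CHO cells · Medium – BSA-supplemented, HEPES-buffered Ham's F12, pH 7.4 · Doses – single concentration · Times – compound with DiI-HDL co-incubation, 3 h at 37 °C · Measured by – bottom-read fluorescence, 550/595 nm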
GRK2 inh = inhibitors of human GRK2 displacing RNA aptamer; P25098; bead flow cytometry, FAM-aptamer displacement from GRK2; inhibition of aptamer binding, % at 10 µM; 330,000 tested, 0.59% active; AID 488847;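 active = inhibition of aptamer binding above 40%, roughly 3 SD of noise, on plates passing a quality check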;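 also: median bead fluorescence of bound FAM aptamer so fluorescent compounds give negative values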
DiI quencher = DiI fluorescence quenching in cell-free counter-screen | cell-free DiI-HDL fluorescence quenching, 30 min | AID 540326 | 470 tested, 20% active | shares compounds with SR-BI DiI inh | AC50, µM (titrated, usually from 35 µM), inactives show top-dose activity change, negative = quenching;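 active = quenching, a falling signal, with AC50 below a set limit tied to the top valid dose, actives reach about 32 µM in these data; inconclusive = no clear call, values can overlap the other calls; inactive = rising signal, and the rest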
* = called active by the depositor; i = inactive; ? = inconclusive; . = no result given.

SMILES | Rin1 Abl inh | SR-BI DiI inh | SR-BI uptake up | GRK2 inh | DiI quencher
CCC(C)c1ccccc1N1CC(C(=O)N2CCN(S(=O)(=O)c3cccc([N+](=O)[O-])c3)CC2)CC1=O (stereo not drawn) | -2 | 10 | -10 | . | -14%
CCN(C(=O)COC(=O)c1c(C)c(-c2ccccc2)nc2ccccc12)C1CCS(=O)(=O)C1 (stereo not drawn) | -6 | 75* | -75 | 6 | -1%
COc1ccc(NC(=O)c2c(Nc3ccccc3)sc(C(=O)c3ccc(F)cc3)c2N)cc1 | 0 | 122* | -122 | 2 | 0.18µM*
CCc1nc2c(OCCC3CCCCC3)cccn2c1N(C=O)Cc1ccccc1 | 0 | . | . | . | .
Cc1ccc2nc(-c3ccc(NC(=O)CCS(=O)(=O)c4ccccc4)cc3)sc2c1 | 0 | 43 | -43 | 0 | .
Clc1ccc(Nc2nc(-c3cccnc3)cs2)cc1 | -2 | 39 | -39 | 0 | .
S=C(NCCCN1CCOCC1)Nc1ccc(Cl)c(Cl)c1 | 1 | -2 | 2 | 0 | .
COc1ccc(Nc2nc(N3CCN(C)CC3)nc3ccccc23)c(OC)c1 | 0 | 12 | -12 | 1 | .
CC(C)C1Nc2c(O)cc(Cl)c([N+](=O)[O-])c2C2C=CCC21 (stereo not drawn) | -2 | -6 | 6 | . | .
Cc1cc(CNCCN(C)C)c(C)n1-c1cc(S(=O)(=O)N2CCOCC2)ccc1N1CCCC1 | 3 | -27 | 27 | . | .
Cc1ccc(C2NC(=O)CCC2[N+](=O)[O-])cc1 (stereo not drawn) | 9 | -4 | 4 | 2 | .
CCC(=C(c1ccc(OC)cc1)c1ccc(OC)cc1)c1cn(CC(O)CN2CCN(C)CC2)c2ccccc12 (stereo not drawn) | 1 | . | . | 0 | .
COc1cccc(-c2nnc(SC(C(=O)c3c[nH]c4ccccc34)c3ccccc3)n2C)c1 (stereo not drawn) | -2 | 75* | -75 | 14 | 1%
COc1ccc(-c2cc(C(F)(F)F)nc(SCCC(=O)N3CCN4CCCC4C3)n2)cc1 (stereo not drawn) | -2 | ? | -73 | 0 | -3%
CC(NC(=O)CNC(=O)c1cccs1)c1cccc(C(F)(F)F)c1 (stereo not drawn) | 1 | -1 | 1 | 0 | .
COc1ccc(C(=O)CSc2nnc(CNC(=O)c3ccc(S(=O)(=O)N(C)C)cc3)o2)cc1 | 0 | 78* | -78 | 3 | 0%
COc1ccc(CN2CCN(C(=O)c3ccc(S(=O)(=O)NCc4ccco4)cc3)CC2)cc1 | 1 | 93* | -93 | . | -5%
COc1cc(OC)cc(C(=O)N[C@H](C(=O)OCC(=O)c2ccc3c(c2)NC(=O)CO3)C(C)C)c1 | 4 | -16 | 16 | 0 | 6%
Cc1ccc(C(=O)COc2cc(O)c3c(=O)cc(-c4ccccc4)oc3c2)cc1 | -2 | 78* | -78 | 0 | -4%
CCC1CN(C(=O)N2CCC(C(=O)NCc3ccccc3OC)CC2)c2cc(C)ccc2O1 (stereo not drawn) | 3 | 81* | -81 | 2 | -5%
CC1(C)N=C(SCC(=O)Nc2ccc(Cl)cc2)C(c2ccccc2)=N1 | 1 | 47 | -47 | 0 | .
Cc1nc2ccccc2n1C1CC(=O)N(N(C)C)C1=O (stereo not drawn) | 3 | 7 | -7 | 2 | .
CN(C(=O)c1ccc(NC(=O)Cc2ccc(NC(=O)C3CCN(C(=O)C4CC4)CC3)cc2)cc1)C1CCCC1 | -4 | -5 | 5 | . | .
CC(OC(=O)CNC(=O)c1ccc(Cl)cc1)C(=O)NC1CCCCC1C (stereo not drawn) | 0 | -15 | 15 | 0 | .
O=C(Nc1nc2ccccc2s1)c1cc(-c2ccccc2)nn1-c1ccccc1 | 2 | 66 | -66 | 0 | .
SMILES | Rin1 Abl inh | SR-BI DiI inh | SR-BI uptake up | GRK2 inh | DiI quencher
COc1ccc([C@H]2/C=C\CN(S(=O)(=O)c3ccc(C)cc3)[C@@H](C)C(=O)N2Cc2ccc(F)cc2)cc1 | 2 | 51 | -51 | 0 | -2%
Fc1ccc(Nc2nnc(-c3ccncc3)s2)cc1Cl | -5 | . | . | . | .
CCOC(=O)C1=CCN(S(=O)(=O)c2ccccc2Cl)C1c1cccc(F)c1 (stereo not drawn) | 1 | . | . | . | .
COC(=O)c1c(NC(=O)c2ccoc2C)sc2c1CCC2 | 0 | 22 | -22 | 0 | .
COc1cc(/C=C/C(=O)Nc2cccc(S(=O)(=O)NC3=NCCCCC3)c2)ccc1OCC#N | -7 | 75* | -75 | 11 | 0%
CCN(C(=O)COn1nnc2ccc(S(=O)(=O)N(C)C)cc21)C1CCS(=O)(=O)C1 (stereo not drawn) | 4 | 21 | -21 | 0 | -3%
F[B-](F)(F)c1cncc2ccccc12 | -2 | -5 | 5 | . | .
COc1cc(NC(=O)c2cc(-c3ccccc3)nc3c2cnn3C(C)C)cc(OC)c1OC | 2 | 60 | -60 | 0 | .
O=C(Nc1ccc(Cl)cn1)C1CCCN(c2ncnc3c2nc2n3CCCCC2)C1 (stereo not drawn) | 2 | 45 | -45 | 1 | .
CCOC(=O)c1cc2c(C)n(-c3ccc(OCC)cc3)c(C)c2cc(C(=O)OCC)c1=O | -5 | 17 | -17 | 2 | .
CNc1nc(-c2ccc3c(c2)CCN3C(=O)c2ccc(F)cc2)cs1 | 5 | 40 | -40 | . | -16%
Cc1nn(-c2ccccc2)c(C)c1/C=N/n1cnnc1 | 4 | -30 | 30 | 2 | .
Cc1nn(Cc2c(Cl)cccc2Cl)c(C)c1NC(=O)CCCn1nc([N+](=O)[O-])c(Cl)c1C | 2 | 80* | -80 | 0 | -7%
COc1ccc([C@H]2/C=C\CN(S(=O)(=O)c3cccc4cccnc34)[C@@H](C)C(=O)N2Cc2ccc(F)cc2)cc1 | 5 | 6 | -6 | 0 | -3%
COc1ccccc1NCCC(=O)O | -3 | 0 | 0 | 2 | .
COc1ccc(NC(=O)c2cccc(S(=O)(=O)N3CCCC3)c2)cc1OC | 0 | 69 | -69 | 2 | .
CC(=O)c1c(C(C)=O)c(C)n(-c2ccc(C)c(NC(=O)c3ccccc3Cl)c2)c1C | 3 | 79* | -79 | 21 | 5%
O=C(CN1CCN(S(=O)(=O)c2ccc(F)cc2)CC1)NCC1(N2CCOCC2)CCCCC1 | 5 | -17 | 17 | 0 | .
Cc1nc(C)c(-c2nnc(-c3ccccc3Cl)o2)cc1C(=O)NN | 4 | . | . | 1 | .
CCOc1ccc(NC(=O)CN2CCN(CC(=O)Nc3cc(OC)cc(OC)c3)CC2)cc1 | 0 | 81* | -81 | 0 | -1%
O=C(CN1CCN(CC(=O)Nc2ccc3c(c2)OC2(CCCCC2)O3)CC1)Nc1cccc(F)c1 | 2 | 68 | -68 | . | -10%
N#CCCN(C(=O)COC(=O)CCc1c[nH]c2ccccc12)c1ccccc1 | 0 | 1 | -1 | 0 | -9%
COc1ccc(C2/C=C\CN(S(=O)(=O)c3ccc(C)cc3)CC(=O)N2Cc2ccc(F)cc2)cc1 (stereo not drawn) | 1 | 86* | -86 | . | -6%
